Casp6 inh – caspase-6 (human) enzyme inhibition | purified caspase-6, Z-VEID-R110 cleavage fluorescence | inhibition, % at 12.5 µM | hit rate 0.53% among 350,000;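 active = mean inhibition across replicates at least about 35%, with every replicate also reaching that limit, limit read from the data; inconclusive = only one of the two criteria met; inactive = neither criterion met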;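 note: 0% = median of neutral control wells and 100% = no fluorescence left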
Target sequence (P55212 24-179 limits assumed): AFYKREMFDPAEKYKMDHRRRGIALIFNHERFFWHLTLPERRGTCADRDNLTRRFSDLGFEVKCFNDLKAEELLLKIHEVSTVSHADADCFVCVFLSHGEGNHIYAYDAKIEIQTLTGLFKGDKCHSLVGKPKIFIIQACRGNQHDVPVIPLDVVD
Target sequence (P55212 194-293 limits assumed): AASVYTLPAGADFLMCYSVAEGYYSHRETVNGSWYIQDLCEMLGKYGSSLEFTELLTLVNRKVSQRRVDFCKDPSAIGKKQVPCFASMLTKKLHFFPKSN
MITF TRPM1 HTS – MITF TRPM1 promoter activation in melanoma cells | SK-MEL-5 TRPM1-promoter luciferase, 24 h; % of positive control, neutral wells = 0 | activation, % at 12.5 µM | hit rate 0.75% among 300,000;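 active = mean activation of at least 80% with every replicate also reaching 80%; inconclusive = mean reaches 80% but some replicate falls short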;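 note: 0% = neutral control wells and 100% = parthenolide positive control wells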
esBAF inh – SWI/SNF esBAF complex inhibition; AID 602393; hit rate 2% among 350,000; reporter increase, % at 12.5 µM; mouse ES cells, Bmi1-luciferase knock-in reporter, 24 h; 100% = twice the neutral-well signal; in the data active = activation above about 40%; inconclusive = no clear call, values can overlap the other calls;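 note: 0% = median of the plate's neutral control wells and 100% = double that signal; a rise in the Bmi1 reporter signal indicates esBAF inhibition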
NSD2 HMT inh – NSD2 (human) methyltransferase inhibition. O96028. hit rate 0.54% among 310,000. inhibition, % at 12.5 µM. NSD2 peptide methylation, AlphaScreen, 120 min; in the data active = inhibition above about 50%
Wnt act – Wnt/beta-catenin pathway activation. hit rate 1.2% among 300,000. AID 743398. Wnt/beta-catenin reporter cell assay, activator, plate reader. activation, % at 9.35 µM; in the data active = activation above about 30%, passing the limit was not always enough; inconclusive = no clear call, values can overlap the other calls;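 note: 0% = neutral control wells and 100% = positive control wells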
Xi reactivation – activators of X-chromosome reactivation in mouse fibroblasts; XiGFP mouse fibroblasts, % GFP-positive cells imaging, 3 d; cells co-treated with 5-aza-dC sensitizer; scaled so ellipticine positive control = 100%; activation, % at 7.58 µM; hit rate 0.055% among 360,000;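 active = mean normalized replicate activation at least 10% and every replicate at or above 10%; inconclusive = only one of the two criteria met; inactive = mean below 10% and not all replicates reach 10%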;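 note: 0% = median of on-plate neutral control wells and 100% = ellipticine 6 µM median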
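Schedule: 3 d treatment, 15 min room-temperature fixation; system: 68-5-11 XiGFP fibroblast line; buffer or medium: DMEM plus 5-aza-dC sensitizer; control set: ellipticine 6 µM positive control; compound: one concentration, pinned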
Numbers without * were called inactive; ? = inconclusive; / = no result shown; ! = a repeat was not active. Rows were chosen to be rich in hits. Some 3% of all compounds tested hit in one or more screens of this group.

SMILES	Casp6 inh	MITF TRPM1 HTS	esBAF inh	NSD2 HMT inh	Wnt act	Xi reactivation
Cc1cccc(-c2noc(Cc3ccccc3)n2)c1	/	?	103*	1	19	/
O=C(Nc1ccc(Br)cc1)NC1CCCCCCC1	-3	?	/	-2	47*	0
N=C1N(c2ccccc2)C(=S)C(=Nc2ccccc2)N1c1ccccc1	-1	-46	/	0	-3	0
COc1ccc(N=C2C(=S)N(c3ccc(OC)cc3)C(=NS(=O)(=O)c3ccccc3)N2c2ccccc2)cc1	-3	9	/	/	68*	0
CN(C)c1ccc(C=Cc2ccnc3ccccc23)cc1N	-1	/	-10	-4	39*	0
Cc1ccc(-n2nc3ccc(NC(=O)/C=C/c4ccco4)cc3n2)cc1	5	9	/	-2	58*	0
O=C(Nc1ccc2c(c1)OCCO2)c1ccc(Br)cc1	-11	45	3	-1	10	0
C[C@H]1CN(C)C(=O)Cc2cc([N+](=O)[O-])ccc2O[C@H]1CN(C)C(=O)OC(C)(C)C	/	/	/	/	/	0
Cc1cc(C(=O)COC(=O)C2=COCCO2)c(C)n1-c1cccc(F)c1	6	107*	55*	23	2	0
O=C(NCCn1ccc2ccccc21)c1ccc2c(c1)OCO2	0	77	52*	/	38*	0
CCC(=O)NC1=C(Nc2ccc(N)cc2)C(=O)c2ccccc2C1=O	/	13	-6	13	34*	0
Cc1ccc(C(=O)Nc2nc(=O)n(C(=O)c3ccccc3C)s2)cc1	/	22	60*	4	/	/
CCC(=O)Nc1ccc2c(c1)C(=O)N(C)[C@@H]1CC[C@H](CC(=O)NCCc3ccccc3)O[C@H]1CO2	-2	/	6	/	/	0
COc1ccc(CNC(=O)Nc2ccc(OC)cc2)cc1	/	-5	-1	-2	/	/
O=C(Nc1ccc2c(c1)CCC2)c1cccc(F)c1	-2	95*	/	-3	21	0
CCN(CC)C(=S)SCC(=O)c1ccc(F)cc1	/	76	48*	-3	?	/
C[C@@H]1CN([C@@H](C)CO)C(=O)CCCn2nncc2CO[C@H]1CN(C)C(=O)NC1CCCC1	/	/	/	/	/	0
N#C/C(=C\c1ccc(-c2nc3ccccc3s2)o1)C(N)=O	-2	/	/	-5	44*	0
Fc1ccccc1-c1nc(-c2ccncc2)no1	-1	/	?	-1	55*	0
O=C(N[C@H]1CC[C@H](CC(=O)N2CCOCC2)O[C@H]1CO)c1ccc2c(c1)OCO2	1	/	-3	/	/	0
COc1ccc2nc(Nc3ccccc3OC)sc2c1	0	53	/	-1	48*	0
COc1ccc(C=C2CCc3ccccc3C2=O)cc1	8	/	/	-4	-1	0
CC(=O)N1CC2(C1)[C@H](c1ccc(-c3ccc(C#N)cc3)cc1)[C@@H](CO)N2C(C)=O	-3	/	/	/	/	0
CCNC1=C(Cl)C(=O)c2ccccc2C1=O	/	-73	4	30	2	/
CC(=O)Oc1ccc(C(=O)Cc2ccc3ccccc3n2)c(O)c1C	1	54	/	-4	-4	0
SMILES	Casp6 inh	MITF TRPM1 HTS	esBAF inh	NSD2 HMT inh	Wnt act	Xi reactivation
Cn1nnc2cc(C(=O)NC3CC3)ccc21	/	-2	-4	3	0	/
Cc1ccc(C2/C(=C(/O)c3cnn(-c4ccccc4)c3C)C(=O)C(=O)N2CCN2CCOCC2)o1 (centres undefined)	/	20	50*	5	/	/
CCOC(=O)c1ccc(COC(=O)CNS(=O)(=O)c2ccccc2)cc1	3	10	/	-3	-1	0
Cc1cnc(C(=O)N(c2ccc(N3CCOCC3)cc2)C2C(=O)Nc3ccccc3N=C2c2ccc3c(c2)OCO3)cn1 (centres undefined)	3	/	26	/	4	0
Cc1nn(C)cc1/C=C/C(=O)c1ccccc1	/	39	17	4	/	/
CNC(=O)C[C@@H]1CC[C@H]2[C@H](COc3ccc(NC(=O)NC4CCCC4)cc3C(=O)N2C)O1	-2	/	3	/	/	0
CC(C)c1ccc(/C=N/NC(=O)c2c(Cl)cnn2C)cc1	/	93*	/	-2	/	0
O=C(NNc1cccc(Cl)n1)c1ccc(Cl)cc1Cl	-1	/	52*	-1	/	/
COc1ccccc1/C=C/C(=O)OCCCN(C)C	-10	-11	/	4	?	71*
Nc1ccccc1SC1CC(=O)N(c2ccc(Cl)c(Cl)c2)C1=O (centres undefined)	1	-13	3	-2	1	0
Cc1ccc(/C=N\Nc2nc3ccc(Cl)cc3[nH]2)o1	-3	39	/	-2	68*	/
O=C(NNC(=O)c1cccc2ccccc12)c1ccc(Cl)cc1Cl	-2	18	61*	-1	-6	0
CCn1nc([N+](=O)[O-])c(C(C#N)c2nc3cc(C(F)(F)F)ccc3s2)c(Cl)c1=O (centres undefined)	/	-24	-12	54*	-1	/
C[C@@H]1CN([C@H](C)CO)C(=O)c2cccc(NS(C)(=O)=O)c2O[C@@H]1CN(C)Cc1ccc(Cl)c(Cl)c1	2	/	3	/	/	0
C[C@@H]1CCCCO[C@@H](CN(C)C(=O)CCC(F)(F)F)[C@@H](C)CN([C@H](C)CO)C(=O)c2cc(NC(=O)c3ccncc3)ccc2O1	/	/	1	/	/	-1
O=C(c1ccc(F)cc1)N1CCCCN2[C@H](CO)[C@@H](c3ccc(-c4ccc(F)cc4)cc3)[C@H]2C1	-3	/	/	/	/	/
COc1ccc(C(=O)Nc2cc3c(cc2Cl)OCCCO3)cc1	/	77	59*	0	/	/
CC(C)C#Cc1cnc2c(c1)C(=O)N([C@H](C)CO)C[C@@H](C)[C@H](CN(C)S(=O)(=O)c1cn(C)cn1)O2	0	/	-4	/	/	-1
O=C(O)[C@@H]1[C@@H](CO)[C@@H]2Cn3c(ccc(-c4ccc(F)cc4)c3=O)[C@@H]2N1C(=O)Nc1ccccc1	/	/	/	/	/	0
N/C(Cc1cccc2ccccc12)=N\OC(=O)c1ccccc1F	41*	5	9	0	11	0
CC(=O)Nc1ccc(C=C(C#N)c2ccc(C)cc2)cc1	/	/	?	-1	47*	0
O=C(Nc1ncc([N+](=O)[O-])s1)c1cccs1	6	19	-9	2	42*!	0
CN1C2=CC=CC=CC2=[N+](C)C12C=CC(=[N+]([O-])[O-])C=C2[N+](=O)[O-] (centres undefined)	1	-15	/	4	0	0
O=C(Cn1cnc2ccccc2c1=O)NCc1ccc2c(c1)OCO2	/	11	-9	-1	/	/
NNC(=O)c1cc2ccccc2[nH]1	1	-4	/	2	0	0
Cc1cc(C(=O)OCc2nnc(-c3ccccc3)o2)c(C)n1-c1ccccc1	/	4	26	0	/	/
CCc1cccc2c(C(=O)COC(=O)c3nccnc3N)c[nH]c12	2	31	79*	-2	11	0
O=C(NCC1CCCCC1)[C@H]1[C@H](CO)[C@H]2Cn3c(ccc(C4=CCCCC4)c3=O)[C@@H]1N2	-1	/	5	/	/	0
CC(C)NC(=O)C1(C)CCN1C(=O)c1ccc2c(c1)OCO2 (centres undefined)	71*	/	1	0	-3	0
